# Compounds with a hit are over-represented: about 2.2% of the library has one in this group of screens.
# Autophagy mod = modulators of autophagy; MEF GFP-LC3 puncta imaging; test concentration mostly 10 µM; calls only at 10 µM (by protocol); 0.98% of 190,000 active; AID 463193;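 active = percentage of spot-positive cells more than 3 SD above its plate mean, without a fluorescence outlier flag or 80% toxicity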
# Dynein transport = blocks dynein driven cargo transport along microtubules | 3617.4 mouse cells, GR-EGFP nuclear translocation imaging; test concentration mostly 20 µM; stimulated with dexamethasone, 1 µM; stronger effect = lower value | 0.47% of 220,000 active | AID 1381 | z-score, hits read low;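 active = plate z-score of nuclear minus cytoplasmic receptor signal below a set negative limit, without overly bright fluorescence or cell loss, cut at about -3.5 in these data, passing the limit was not always enough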;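 also: z-score of nuclear minus cytoplasmic ring GR-EGFP intensity difference per well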
#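 medium = tetracycline-free induction medium containing charcoal-stripped FBS | probe or stimulus = dexamethasone, 1.0 µM final | timing = 48 h induction, then 1 h compound, then 30 min agonist, 37 °C | detection = automated 10x imaging of fixed Hoechst-stained cells | read-out basis = nuclear versus cytoplasmic GR-EGFP signal, averaged per well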
# SDO1 yeast rescue = compounds rescuing growth of sdo1-depleted yeast, bone marrow failure model | S. cerevisiae sdo1-depleted JHY4D growth rescue, OD600 30 h; stronger effect = higher value; pdr5 snq2 efflux-pump mutant strain | z-score at 10 µM | 0.21% of 140,000 active;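 active = z-score above 3 at both the 24 hr and the 30 hr optical density reads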
# HCT116 PTEN-null = suppresses growth of cells with PTEN deletion; AID 827; viability, % at 10 µM; HCT116 PTEN-null viability, CellTiter-Glo, 60 h; stronger effect = lower value; 1.2% of 140,000 active;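 active = viability at or below a set limit, 4 SD under the median of all tested compounds, cut at about 3.7% in these data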;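 also: PTEN knockout HCT116 line with beta catenin targeted HCT116 as companion control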
# HCT116 bCat-KO = beta-catenin-lacking colon tumor cell growth suppression; HCT116 beta-catenin knockout viability, CellTiter-Glo, 60 h; stronger effect = lower value; viability, % at 10 µM; 1.5% of 140,000 active; AID 818;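 active = viability at or under a set limit, the compound median less 4 SD, cut at about 6% in these data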
# Hits are given with their value; i = inactive; nt = no result shown; + = active, no number.
SMILES,Autophagy mod,Dynein transport,SDO1 yeast rescue,HCT116 PTEN-null,HCT116 bCat-KO
COCCSc1ccccc1C(=O)N1CCCC(C)C1 (centres undefined),i,i,nt,nt,nt
Cc1ccc(-n2ncc(C(=O)Nc3cc(Cl)cc(Cl)c3)c2C2CCNCC2)cc1C,+,i,nt,nt,nt
COc1ccc(-c2cn[nH]c2-c2ccc(OCc3ccc(F)cc3)cc2O)cc1OC,nt,i,nt,nt,nt
O=C(/C=C/c1cn(CC(O)CN2CCCCC2)c2ccccc12)c1cccs1 (centres undefined),+,i,i,i,2.7
COc1cccc(C(c2nnnn2Cc2ccccc2)N2CCN(C3CCCC3)CC2)c1OC (centres undefined),+,i,i,i,i
CCOc1ccc(C(C)NC(=O)C2CCC2)cc1 (centres undefined),i,i,i,i,i
CCOC(=O)/C(=C/c1ccc(F)cc1)NC(C)=O,i,i,i,i,i
Cc1ccc(-n2ncc(C(=O)Nc3cc(Cl)ccc3Cl)c2C2CCNCC2)cc1,+,i,nt,nt,nt
Cc1cc(C(=O)CCl)c(C)n1CCc1ccc(F)cc1,i,i,nt,nt,nt
NC(=O)c1snnc1-c1ccccc1,nt,i,nt,nt,nt
CCN1CCCC1CNc1ncnc2c1[nH]c1ccc(Cl)cc12 (centres undefined),+,i,i,i,i
CCOc1ccc(C(=O)N2CCN=C2SC)cc1OCC,+,i,i,i,i
CC(C)(C)c1nn(-c2ccccc2)c2[nH]c(=O)c(CNCc3ccco3)cc12,i,i,i,i,i
COc1ccc(C2(O)CCN(Cc3nnnn3Cc3ccc(C)cc3)CC2)cc1,+,i,i,i,i
c1cc2c(cc1C1CCCCC1)c1c3n2CCCNC3CCC1 (centres undefined),+,i,i,0.7,0.5
O=C(/C=C/c1ccnc2ccccc12)c1cccs1,i,i,nt,nt,nt
C[C@@H]1Cc2c(O)c(O)cc(O)c2C(=O)O1,nt,i,nt,nt,nt
O=C(NCCCN1CCOCC1)C(=O)N/N=C/c1c2ccccc2cc2ccccc12,i,i,i,2.2,1.6
Oc1ccc(Nc2nc(-c3ccc4ccccc4c3)cs2)cc1,+,i,i,i,i
COc1ccc(CCNC(=O)CSc2nnc(-c3ccc(F)cc3)c3ccccc23)cc1OC,i,i,i,i,i
COc1cccc(CNCCc2c[nH]c3ccccc23)c1OCc1ccc(F)cc1,i,i,i,1.2,1.4
Cc1nc(N2CCc3ccccc3C2)[nH]c(=O)c1Cc1ccccc1,i,i,nt,nt,nt
COc1cc2c3nnc(-c4ccc(F)cc4)c-3cn(Cc3ccccc3)c2cc1OC,+,i,i,1.6,1.1
Cc1ccc(N2CCN(C(=O)NC3CCCCC3)CC2C)cc1 (centres undefined),nt,i,nt,nt,nt
CCn1cc([N+](=O)[O-])c(C(=O)N2N=C(c3ccc4ccccc4c3)CC2c2cc(Br)ccc2O)n1 (centres undefined),i,i,i,3.2,2.4
SMILES,Autophagy mod,Dynein transport,SDO1 yeast rescue,HCT116 PTEN-null,HCT116 bCat-KO
N=c1c2c(n(Cc3ccc(Br)cc3)c3c1CCC3)CCCC2,i,i,i,i,i
Cc1cc[n+](C2=C([O-])c3ccccc3C(=O)/C2=N\S(=O)(=O)c2cccs2)cc1C,i,i,i,1.8,1.6
COCCNC(=O)c1onc(CSc2ccccc2C)c1C(=O)O,i,i,i,i,i
CCCCn1nnnc1SCC(=O)NNC(=O)c1ccco1,i,i,nt,nt,nt
COc1cc2c3nnc(-c4ccc(F)cc4)c-3cn(Cc3ccc(F)cc3)c2cc1OC,+,i,i,0.8,0.7
COc1cc(CNCCc2c[nH]c3ccccc23)ccc1OCc1ccc(F)cc1,i,i,i,2.0,1.5
O=[N+]([O-])c1ccc(N/N=C/c2sc(N3CCOCC3)nc2-c2ccccc2)c(S(=O)(=O)Nc2ccccc2Cl)c1,+,i,nt,nt,nt
O=C(N/N=C/c1ccccn1)c1ccc(N/N=C/c2ccccn2)cc1,i,i,nt,nt,nt
C=CCc1cc(/C=N\NC(=O)CSc2nnc(CCCc3ccc(OC)c(C)c3)o2)cc(OC)c1O,i,i,i,i,i
O=C(N/N=C/c1sc2ccccc2c1O)c1ccccc1,i,i,i,3.7,4.0
COc1ccccc1C(c1nnnn1Cc1ccccc1)N1CCN(C2CCCC2)CC1 (centres undefined),i,i,i,i,i
NC(=O)c1c(NC(=O)C2COc3ccccc3O2)sc2c1CCN(Cc1ccccc1)C2 (centres undefined),+,i,nt,nt,nt

# Screens from PubChem.
